Data reported in ChEMBL document CHEMBL1153820, “Novel derivatives of pyridylbenzo[b]thiophene-2-carboxamides and benzo[b]thieno[2,3-c]naphthyridin-2-ones: minor structural variations provoke major differences of antitumor action mechanisms” (J Med Chem, 2009).
pIC50: −log10 of the molar value. Calls of active or inactive are those of the source. The calls are words filed in the database; no cut-off is given here.

Experiments:
[1] = test system: HeLa; test: Growth inhibition of human HeLa cells after 72 hrs by MTT method; type: functional, cell-based
Method in brief: (§1)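 Cells in DMEM with 10% FBS, 2 mM L-glutamine, penicillin/streptomycin, 37 °C, 5% CO2. Seeded at 1 × 10^4 to 3 × 10^4 cells/mL. Compound given as five 10-fold dilutions (10-8–10-4 M, DMSO under 1%) for 72 h, then MTT read-out. Quadruplicate, three experiments. IC50 by linear regression between concentrations bracketing 50% growth; top concentration reported as ">" when not reached.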

[2] = test system: NCI-H460; test: Growth inhibition of human H460 cells after 72 hrs by MTT method; type: functional, cell-based; details: NCI-H460, 72 h; method in brief: as §1
[3] = test system: MCF7; test: Growth inhibition of human MCF7 cells after 72 hrs by MTT method; type: functional, cell-based; details: MCF7, 72 h; method in brief: as §1
[4] = test system: MIA PaCa-2; test: Growth inhibition of human MIAPaCa2 cells after 72 hrs by MTT method; type: functional, cell-based; details: MIA PaCa-2, 72 h; method in brief: as §1
[5] = test system: SW-620; test: Growth inhibition of human SW620 cells after 72 hrs by MTT method; type: functional, cell-based; details: SW-620, 72 h; method in brief: as §1
[6] = test system: MIA PaCa-2; test: Cell cycle arrest in human MIAPaCa2 cells assessed as accumulation at G2/M phase at 5 uM after 48 hrs by flow cytometry; type: functional
Method in brief: (§2)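 MiaPaCa-2 cells (2 × 10^5/well) seeded, compound (5 μM) added after 24 h, exposed 24 or 48 h. Attached and floating cells pooled, fixed in 70% ethanol, stained with propidium iodide 50 μg/mL plus RNase A. 20 000 events by flow cytometry; phase percentages (sub-G1 taken as apoptotic) from DNA histograms. Duplicates, repeated at least twice.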

[7] = test system: MIA PaCa-2; test: Cell cycle arrest in human MIAPaCa2 cells assessed as accumulation at G2/M phase at 5 uM after 24 hrs by flow cytometry; type: functional; method in brief: as §2
[8] = test system: Calf thymus DNA; test: Binding affinity to calf thymus DNA assessed as change in melting temperature at [compound]/[polynucleotide] ratio of 0.3 at pH 7.0; type: nucleic-acid assay; details: Bos taurus
Method in brief: (§3)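 Thermal denaturation of ct-DNA (sonicated, filtered, concentration as phosphate) alone and with compound in Na cacodylate buffer pH 7.0, I = 0.05 mol dm-3. Absorbance at 260 nm followed versus temperature, ligand absorbance subtracted, scale normalized. Tm is the transition midpoint, from the first-derivative maximum or by tangent method. ΔTm = Tm(complex) − Tm(free DNA). Mean of at least two runs, error ±0.5 °C.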

[9] = test system: MIA PaCa-2; test: Cell cycle arrest in human MIAPaCa2 cells assessed as accumulation at subG1 phase at 5 uM after 48 hrs by flow cytometry; type: functional; method in brief: as §2
[10] = test system: MIA PaCa-2; test: Cell cycle arrest in human MIAPaCa2 cells assessed as accumulation at subG1 phase at 5 uM after 24 hrs by flow cytometry; type: functional; method in brief: as §2
[11] = test system: MIA PaCa-2; test: Induction of cell shape disruption in human MIAPaCa2 cells at 5 uM after 24 hrs by immunofluorescence spectroscopy; type: functional, cell-based
Method in brief: (§4)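 MiaPaCa-2 cells (2 × 10^5) grown overnight on coverslips, then exposed to 5 μM compound for 24 h. Fixed in 4% formaldehyde, permeabilized with 0.1% Triton X-100, blocked with 4% FCS. Stained with mouse anti-α-tubulin (1/200, 2 h) and FITC anti-mouse secondary (1/500, 1 h). Nuclei stained with DAPI 100 ng/mL; fluorescence microscopy at 400×.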

[12] = test system: MIA PaCa-2; test: Cell cycle arrest in human MIAPaCa2 cells assessed as accumulation at S phase at 5 uM after 48 hrs by flow cytometry; type: functional; method in brief: as §2
[13] = test system: MIA PaCa-2; test: Induction of nuclear fragmentation in human MIAPaCa2 cells at 5 uM after 24 hrs by DAPI staining; type: functional, cell-based; method in brief: as §4
[14] = test system: MIA PaCa-2; test: Induction of apoptosis in human MIAPaCa2 cells by flow cytometry; type: functional, cell-based; method in brief: as §2
[15] = test system: MIA PaCa-2; test: Cell cycle arrest in human MIAPaCa2 cells assessed as accumulation at G1/G0 phase at 5 uM after 48 hrs by flow cytometry; type: functional; method in brief: as §2
[16] = test system: MIA PaCa-2; test: Cell cycle arrest in human MIAPaCa2 cells assessed as accumulation at G1/G0 phase at 5 uM after 24 hrs by flow cytometry; type: functional; method in brief: as §2
[17] = test system: Calf thymus DNA; test: Binding affinity to calf thymus DNA assessed as change in melting temperature at [compound]/[polynucleotide] ratio of 0.5 at pH 7.0; type: nucleic-acid assay; details: Bos taurus; method in brief: as §3
[18] = test system: MIA PaCa-2; test: Induction of tubulin network disruption in human MIAPaCa2 cells at 5 uM after 24 hrs by immunofluorescence spectroscopy; type: functional, cell-based; method in brief: as §4
[19] = test system: MIA PaCa-2; test: Cell cycle arrest in human MIAPaCa2 cells assessed as accumulation at S phase at 5 uM after 24 hrs by flow cytometry; type: functional; method in brief: as §2
[20] = test system: MIA PaCa-2; test: Induction of multinucleation in human MIAPaCa2 cells at 5 uM after 24 hrs by DAPI staining; type: functional, cell-based; method in brief: as §4
[21] = test system: Calf thymus DNA; test: Binding affinity to calf thymus DNA at pH 7.0 by UV/Visible spectroscopy; type: nucleic-acid assay; details: Bos taurus
Method in brief: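 UV/vis titration: portions of ct-DNA (as phosphate) added to compound (c = 1.2 × 10-5 mol dm-3). Na cacodylate buffer pH 7.0, I = 0.05 mol dm-3; change followed at λmax 314 nm. Ks and n from Scatchard equation by nonlinear least-squares fitting.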

[22] = test system: Calf thymus DNA; test: Binding affinity to calf thymus DNA at pH 7.0 by fluorimetric titration method; type: nucleic-acid assay; details: Bos taurus
Method in brief: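 Fluorimetric titration: ct-DNA portions added to compound at about tenfold lower concentration than in UV/vis, absorbance below 0.05 at excitation. Emission 350–550 nm in Na cacodylate buffer pH 7.0, I = 0.05 mol dm-3. log Ks from Scatchard fitting (nonlinear least squares) at fixed n = 0.2.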

[23] = test system: Calf thymus DNA; test: Binding affinity to calf thymus DNA minor groove assessed as change in DNA spectrum by CD spectroscopy; type: nucleic-acid assay; details: Bos taurus
[24] = species: Bos taurus; test: Inhibition of calf thymus topoisomerase 1-mediated DNA relaxation assessed as induction of plasmid DNA nicking at 200 uM by gel electrophoresis
Method in brief: (§5)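 Supercoiled pCI plasmid (0.8 μg) with calf thymus topoisomerase I (6 U) ± compound (200 μM) in Tris-HCl pH 7.5, 175 mM KCl, 5 mM MgCl2, 0.1 mM EDTA, 2.5% glycerol; 37 °C, 30 min. Stopped with SDS, then proteinase K and phenol/chloroform extraction. Samples run on 1% agarose with and without 0.5 μg/mL ethidium bromide to resolve nicked, supercoiled and relaxed forms; UV visualization.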

[25] = test system: Calf thymus DNA; test: Binding affinity to calf thymus DNA assessed as decrease in DNA bands at 245 nm and 280 nm wavelength by CD spectroscopy; type: nucleic-acid assay; details: Bos taurus
[26] = species: Bos taurus; test: Inhibition of calf thymus topoisomerase 1-mediated DNA relaxation at 200 uM by gel electrophoresis; method in brief: as §5
[27] = species: Bos taurus; test: Inhibition of calf thymus topoisomerase 1-mediated DNA relaxation assessed as induction of plasmid DNA nicking at 100 uM by gel electrophoresis
Method in brief: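 Purified calf thymus topoisomerase I (6 U) was incubated with negatively supercoiled pCI plasmid (0.8 μg), with or without compound, in Tris-HCl relaxation buffer (pH 7.5, 175 mM KCl, 5 mM MgCl2) at 37 °C for 30 min. The reaction was stopped with SDS and proteinase K, then phenol-extracted. Samples were split onto 1% agarose gels with and without ethidium bromide to separate nicked, supercoiled and relaxed forms, and read under UV.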

Row | Compound | pIC50 [1] | pIC50 [2] | pIC50 [3] | pIC50 [4] | pIC50 [5] | Activity [6] | Activity [7] | ΔTm [8] | Activity [9] | Activity [10] | Activity [12] | Activity [15] | Activity [16] | ΔTm [17] | Activity [19] | further results
1 | N#Cc1cnc2[nH]c(=O)c3sc4ccccc4c3c2c1 | 5.15 | < 4.00 | 4.35 | 4.92 | 4.66 |  |  |  |  |  |  |  |  |  |  | 
2 | O=C(Nc1ccncc1)c1sc2ccccc2c1Cl | 5.70 | 4.17 | 4.29 | 4.42 | 4.42 |  |  |  |  |  |  |  |  |  |  | 
3 | Cl.O=C(Nc1ccc(C2=NCCN2)nc1)c1sc2ccccc2c1Cl | 6.00 | 5.89 | 5.40 | 5.80 | 5.89 | 50.9% | 66.5% | 0 °C | 36% | 18.5% | 26% | 23.14% | 17.5% | 0.9 °C | 16% | Activity [11]: Active; Activity [13]: Active; Activity [14]: Active; Activity [18]: Active; Activity [20]: Active
4 | Cl.O=C(Nc1ccc(C2=NCCN2)cn1)c1sc2ccccc2c1Cl | 5.82 | 6.00 | 5.74 | 6.00 | 6.00 | 15.1% | 20.7% | 1.3 °C | 4.9% | 3.2% | 32.6% | 52.3% | 37.7% | 2.1 °C | 41.6% | log Ks [21]: 5.7; log Ks [22]: 5.6; Activity [23]: Active; Activity [24]: inactive
5 | N#Cc1ccc(NC(=O)c2sc3ccccc3c2Cl)nc1 | 5.70 | 4.23 | 4.70 | 5.10 | 4.70 |  |  |  |  |  |  |  |  |  |  | 
6 | Cl.O=c1[nH]c2ncc(C3=NCCN3)cc2c2c1sc1ccccc12 | 5.77 | 6.00 | 5.80 | 6.00 | 6.22 | 14.1% | 19.7% | 6.6 °C | 1.7% | 2% | 33.2% | 52.8% | 38.9% | 8.7 °C | 41.5% | Activity [25]: Active; log Ks [22]: 6.44; Activity [24]: inactive; Activity [26]: Active
7 | CC[C@@]1(O)C(=O)OCc2c1cc1n(c2=O)Cc2cc3ccccc3nc2-1 |  |  |  |  |  |  |  |  |  |  |  |  |  |  |  | Activity [27]: Active
8 | N=C(N)c1ccc(-c2cc3ccc(C(=N)N)cc3[nH]2)cc1 |  |  |  |  |  |  |  |  |  |  |  |  |  |  |  | Activity [27]: inactive
9 | O=c1[nH]c2ccncc2c2c1sc1ccccc12 | 4.85 | < 4.00 | < 4.00 | 5.15 | 5.22 |  |  |  |  |  |  |  |  |  |  | 
